Read-outs that look alike come from different tables or passages of the source.
Tests used:
[1] = tested on: mixture of tyrosine kinases extracted from HT-29 cell line; assay type: biochemical, human; conditions: 10 μM
purified Src kinase = purified Src kinase (Homo sapiens, UniProt P12931); assay: biochemical; conditions: for inhibition at 10 µM: read-out: Src kinase inhibition
HCT-116 cells [2] = assay: Annexin V-FITC/PI apoptosis/necrosis assessment, HCT-116; assay type: cell-based, human; conditions: 10 μM, 48 h, versus control
Procedure, shortened: (§1)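 Human colorectal cancer cells were exposed to 10 μM test compound for 48 h, then stained with annexin V-FITC/PI and analysed by flow cytometry to separate apoptotic from necrotic cells. Each population is expressed as a percentage of total events and compared with untreated control. Values are mean ± SD, n = 3.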

HT-29 cells [3] = assay: cells; conditions: Homo sapiens, HT-29, 72 h; for viability at 10 µM: read-out: viability drop compared to control cells
[4] = tested on: LS-174T colorectal cancer cells; assay: cells; conditions: Homo sapiens, LS174T, 72 h, read-out: viability drop compared to control cells
HCT-116 cells [5] = assay: Cell cycle distribution by DNA cytometry, HCT-116; assay type: cell-based, human; conditions: 10 μM, 48 h
HT-29 cells [6] = assay: Cell cycle distribution by DNA cytometry, HT-29; assay type: cell-based, human; conditions: 10 μM, 48 h; for cells in S-phase: control 27.3 ± 0.6%; for cell population in G0/G1-phase: control 53.4 ± 2.7%; for cell population in G2/M-phase: control 19.3 ± 1.6%
HT-29 cells [7] = assay: Annexin V-FITC/PI apoptosis/necrosis assessment, HT-29; assay type: cell-based, human; conditions: 10 μM, 48 h, versus control
Procedure, shortened: as §1

HCT-116 cells [8] = assay: Cyto-ID autophagy assessment, HCT-116; assay type: cell-based, human; conditions: 10 μM, 48 h
HT-29 cells [9] = assay: Cyto-ID autophagy assessment, HT-29; assay type: cell-based, human; conditions: for inhibition at 10 µM: Homo sapiens, HT-29, 48 h, read-out: inhibition of autophagy
HCT-116 cells [10] = conditions: 72 h; for viability drop compared to control cells: 100 μM
HCT-116 cells [11] = assay: cells; conditions: Homo sapiens, HCT-116, 72 h; for IC50: 72 h; for viability at 10 µM: read-out: viability drop compared to control cells
HT-29 cells [12] = conditions: 72 h; for viability drop compared to control cells: 100 μM
[13] = tested on: LS-174T colorectal cancer cells; conditions: 100 μM; 72 h

Chain of purified Src kinase (P12931 whole entry, looked up): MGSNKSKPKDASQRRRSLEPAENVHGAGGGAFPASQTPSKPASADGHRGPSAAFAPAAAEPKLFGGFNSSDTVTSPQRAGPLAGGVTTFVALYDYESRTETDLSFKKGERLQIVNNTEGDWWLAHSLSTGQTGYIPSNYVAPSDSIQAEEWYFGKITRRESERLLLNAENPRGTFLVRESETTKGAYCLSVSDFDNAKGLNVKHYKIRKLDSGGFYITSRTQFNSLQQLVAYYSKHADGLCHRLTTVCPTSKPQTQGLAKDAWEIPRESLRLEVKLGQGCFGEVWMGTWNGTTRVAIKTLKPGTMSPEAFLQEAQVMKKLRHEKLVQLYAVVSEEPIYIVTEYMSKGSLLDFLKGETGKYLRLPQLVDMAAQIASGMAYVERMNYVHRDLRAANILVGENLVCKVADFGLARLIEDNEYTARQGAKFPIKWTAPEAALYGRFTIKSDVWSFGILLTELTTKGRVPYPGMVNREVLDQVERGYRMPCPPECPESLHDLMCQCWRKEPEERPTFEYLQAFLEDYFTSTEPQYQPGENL

COc1cc(C)cc(-c2nc(Nc3cc(C(F)(F)F)cc(C(F)(F)F)c3)ncc2-c2ccnc(Cl)c2)c1 [Compound 7]
multi-kinase inhibitory effect [1]: 37.4 ± 3.7%
Src kinase inhibitory activity in words (dose-response) (purified Src kinase): moderate inhibitory activity
inhibition at 10 µM (purified Src kinase): 42.3 ± 10.3%
increase of necrotic cell population (HCT-116 cells [2]): 3.4 folds
IC50 (HT-29 cells [3]): 9.4 ± 0.5 µM
viability at 10 µM (HT-29 cells [3]): > 50%
viability at 100 µM [4]: > 50%

COc1cc(C)cc(-c2nc(Nc3cc(C(F)(F)F)cc(C(F)(F)F)c3)ncc2-c2ccnc(-c3ccccc3)c2)c1 [Compound 8a]
multi-kinase inhibitory effect [1]: 23 ± 0.4%
Src kinase selectivity index (purified Src kinase): 2.4
inhibition at 10 µM (purified Src kinase): 54 ± 0.6%

COc1cc(C)cc(-c2nc(Nc3cc(C(F)(F)F)cc(C(F)(F)F)c3)ncc2-c2ccnc(-c3cccnc3)c2)c1 [Compound 8b]
multi-kinase inhibitory effect [1]: 26.6 ± 2.4%
EC50 (purified Src kinase): 1.3 ± 0.3 µM
Src kinase selectivity index (purified Src kinase): 2.9
inhibition at 10 µM (purified Src kinase): 77.8 ± 1.3%
cells in S-phase (HCT-116 cells [5]; control 36.4 ± 4.1%): 22.8 ± 2.3%
cells in G0/G1-phase (HCT-116 cells [5]; control 39.5 ± 4.6%): 50.2 ± 1.0%
cells in S-phase (HT-29 cells [6]): 21.0 ± 0.9%
cell population in G0/G1-phase (HT-29 cells [6]): 58.8 ± 1.8%
increase of apoptotic cell population (HCT-116 cells [2]): 3.8 folds
increase of necrotic cell population (HCT-116 cells [2]): 2.9 folds
increase of apoptotic cell population (HT-29 cells [7]): 2.5 folds
autophagic signal higher than control cells (HCT-116 cells [8]): 54%
inhibition at 10 µM (HT-29 cells [9]): 21%
IC50 (HCT-116 cells [10]): 32.4 ± 2.8 µM
R (resistance fraction) (HCT-116 cells [10]): 3.7 ± 0.9%
IC50 (HCT-116 cells [11]): > 25 µM
viability at 10 µM (HCT-116 cells [11]): 30 to 45%
IC50 (HT-29 cells [3]): 11.3 ± 0.5 µM
viability at 10 µM (HT-29 cells [3]): 35 to 45%

COc1cc(C)cc(-c2nc(Nc3cc(C(F)(F)F)cc(C(F)(F)F)c3)ncc2-c2ccnc(-c3cccc(C(C)=O)c3)c2)c1 [Compound 8c]
viability at 10 µM (HT-29 cells [3]): 35 to 45%

COc1cc(C)cc(-c2nc(Nc3cc(C(F)(F)F)cc(C(F)(F)F)c3)ncc2-c2ccnc(-c3ccc(C#N)cc3)c2)c1 [Compound 8f]
viability at 10 µM (HCT-116 cells [11]): > 50%
viability at 10 µM (HT-29 cells [3]): > 50%
viability at 10 µM [4]: > 50%
viability at 100 µM [4]: > 50%

COc1cc(C)cc(-c2nc(Nc3cc(C(F)(F)F)cc(C(F)(F)F)c3)ncc2-c2ccnc(-c3ccc(N(C)C)cc3)c2)c1 [Compound 8g]
multi-kinase inhibitory effect [1]: 33.1 ± 0.4%
inhibition at 10 µM (purified Src kinase): 28.5 ± 1.2%
viability at 10 µM (HCT-116 cells [11]): 30 to 45%
viability at 10 µM (HT-29 cells [3]): > 50%
viability at 100 µM [4]: > 50%

COc1cc(C)cc(-c2nc(Nc3cc(C(F)(F)F)cc(C(F)(F)F)c3)ncc2-c2ccnc(-c3ccc(N(c4ccccc4)c4ccccc4)cc3)c2)c1 [Compound 8h]
viability drop compared to control cells (HCT-116 cells [10]): failed to show any considerable antiproliferative/cytotoxic effects
viability drop compared to control cells (HT-29 cells [12]): failed to show any considerable antiproliferative/cytotoxic effects
viability drop compared to control cells [13]: failed to show any considerable antiproliferative/cytotoxic effects

COc1cc(C)cc(-c2nc(Nc3cc(C(F)(F)F)cc(C(F)(F)F)c3)ncc2-c2ccnc(-c3ccc(Oc4ccccc4)cc3)c2)c1 [Compound 8j]
multi-kinase inhibitory effect [1]: 26 ± 0.5%
Src kinase selectivity index (purified Src kinase): 2.1
inhibition at 10 µM (purified Src kinase): 54.9 ± 1.6%

Cc1cc(O)cc(-c2nc(Nc3cc(C(F)(F)F)cc(C(F)(F)F)c3)ncc2-c2ccnc(-c3ccccc3)c2)c1 [Compound 10a]
multi-kinase inhibitory effect [1]: 24.7 ± 4.6%
Src kinase inhibitory activity in words (dose-response) (purified Src kinase): completely inactive
cell population in G2/M-phase (HT-29 cells [6]): 24.8 ± 0.4%
cells in S-phase (HT-29 cells [6]): 29.8 ± 0.6%
cell population in G0/G1-phase (HT-29 cells [6]): 45.4 ± 0.6%
increase of apoptotic cell population (HCT-116 cells [2]): 7.5 folds
increase of necrotic cell population (HCT-116 cells [2]): 4.0 folds
inhibition at 10 µM (HT-29 cells [9]): 24%
IC50 (HCT-116 cells [11]): 10.3 ± 0.6 µM
viability at 10 µM (HCT-116 cells [11]): 30 to 45%
IC50 (HT-29 cells [3]): 9.9 ± 0.3 µM
viability at 10 µM (HT-29 cells [3]): > 50%

Cc1cc(O)cc(-c2nc(Nc3cc(C(F)(F)F)cc(C(F)(F)F)c3)ncc2-c2ccnc(-c3cccnc3)c2)c1 [Compound 10b]
Src kinase inhibitory activity in words (dose-response) (purified Src kinase): completely inactive
cell population in G2/M-phase (HT-29 cells [6]): 25.1 ± 0.6%
cells in S-phase (HT-29 cells [6]): 23.0 ± 0.5%
increase of apoptotic cell population (HCT-116 cells [2]): 4.7 folds
increase of necrotic cell population (HCT-116 cells [2]): 2.4 folds
increase of apoptotic cell population (HT-29 cells [7]): 2.3 folds
autophagic signal higher than control cells (HCT-116 cells [8]): 30%
IC50 (HCT-116 cells [10]): 25.9 ± 1.3 µM
R (resistance fraction) (HCT-116 cells [10]): <1%
IC50 (HCT-116 cells [11]): > 25 µM
viability at 10 µM (HCT-116 cells [11]): 30 to 45%
IC50 (HT-29 cells [3]): 6.4 ± 0.5 µM
viability at 10 µM (HT-29 cells [3]): > 50%

CC(=O)c1cccc(-c2cc(-c3cnc(Nc4cc(C(F)(F)F)cc(C(F)(F)F)c4)nc3-c3cc(C)cc(O)c3)ccn2)c1 [Compound 10c]
viability at 10 µM (HCT-116 cells [11]): 30 to 45%
viability at 10 µM (HT-29 cells [3]): 35 to 45%
viability at 10 µM [4]: > 50%
viability at 100 µM [4]: > 50%

CC(=O)c1ccc(-c2cc(-c3cnc(Nc4cc(C(F)(F)F)cc(C(F)(F)F)c4)nc3-c3cc(C)cc(O)c3)ccn2)cc1 [Compound 10d]
viability at 10 µM (HT-29 cells [3]): 35 to 45%
viability at 10 µM [4]: > 50%
viability at 100 µM [4]: > 50%

Cc1cc(O)cc(-c2nc(Nc3cc(C(F)(F)F)cc(C(F)(F)F)c3)ncc2-c2ccnc(-c3ccc(C#N)cc3)c2)c1 [Compound 10f]
multi-kinase inhibitory effect [1]: 23.9 ± 7.4%
Src kinase inhibitory activity in words (dose-response) (purified Src kinase): completely inactive
increase of apoptotic cell population (HCT-116 cells [2]): 15.2 folds
increase of necrotic cell population (HCT-116 cells [2]): 3.7 folds
increase of apoptotic cell population (HT-29 cells [7]): 1.7 folds
autophagic signal higher than control cells (HCT-116 cells [8]): 99%
IC50 (HCT-116 cells [11]): 9.2 ± 0.8 µM
viability at 10 µM (HCT-116 cells [11]): 30 to 45%
IC50 (HT-29 cells [3]): 7.2 ± 1.1 µM

Cc1cc(O)cc(-c2nc(Nc3cc(C(F)(F)F)cc(C(F)(F)F)c3)ncc2-c2ccnc(-c3ccc(N(C)C)cc3)c2)c1 [Compound 10g]
multi-kinase inhibitory effect [1]: 39 ± 0.4%
EC50 (purified Src kinase): 3.7 ± 0.7 µM
inhibition at 10 µM (purified Src kinase): 51.3 ± 9.8%
R (resistance fraction) (HCT-116 cells [10]): 41.6 ± 3.2%
R (resistance fraction) (HT-29 cells [12]): 12.9 ± 3.9%
IC50 (HCT-116 cells [11]): 9.4 ± 0.9 µM
viability at 10 µM (HCT-116 cells [11]): 30 to 45%
IC50 (HT-29 cells [3]): 24.2 ± 2.1 µM
viability at 100 µM [4]: > 50%

Cc1cc(O)cc(-c2nc(Nc3cc(C(F)(F)F)cc(C(F)(F)F)c3)ncc2-c2ccnc(-c3ccc(N(c4ccccc4)c4ccccc4)cc3)c2)c1 [Compound 10h]
viability drop compared to control cells (HCT-116 cells [10]): failed to show any considerable antiproliferative/cytotoxic effects
viability drop compared to control cells (HT-29 cells [12]): failed to show any considerable antiproliferative/cytotoxic effects
viability drop compared to control cells [13]: failed to show any considerable antiproliferative/cytotoxic effects

Cc1cc(O)cc(-c2nc(Nc3cc(C(F)(F)F)cc(C(F)(F)F)c3)ncc2-c2ccnc(-c3ccc(Oc4ccccc4)cc3)c2)c1 [Compound 10j]
multi-kinase inhibitory effect [1]: 30.2 ± 0.4%
viability at 10 µM (HCT-116 cells [11]): 30 to 45%
viability at 10 µM (HT-29 cells [3]): 35 to 45%
viability at 10 µM [4]: > 50%
viability at 100 µM [4]: > 50%

CCN(CC)CCCC(C)Nc1ccnc2cc(Cl)ccc12 (stereo not drawn) [chloroquine, reference compound]
autophagic signal higher than control cells (HCT-116 cells [8]): 65%
effect on autophagy in words (HT-29 cells [9]; HT-29, 10 μM, 48 h, Cyto-ID): induced autophagy

From article PMC9066187 (RSC Advances, 2019)
